The subject of series [1] is Mus musculus. In words: Prodrug activation in BALB/c mouse assessed as 3-(tert-butyl)-1-cyclohexyl-1-(6-((2R,3R,4R,5S)-3,4,5-trihydroxy-2-(hydroxymethyl)piperidin-1-yl)hexyl)urea Cmax at 100 mg/kg, po administered as single dose by LC-MS/MS analysis. Format: organism-based. The arrangement: dose 100 mg/kg, route oral. Conditions: in vivo. In a few lines: (§1)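 Male BALB/c mice dosed with the prodrugs or the parent orally (25 or 100 mg/kg) or intravenously (5 mg/kg). The parent compound was quantified in plasma and PK parameters were derived from it. The first sampling point was 5 min post-dose, and prodrugs were tracked up to 4 h.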

Series [2] in a line: Metabolic stability in pooled human liver microsomes assessed as parent compound remaining at 200 uM measured after 60 mins in presence of NADPH and UDPGA by LC-MS/MS analysis. The series is classed as ADME, microsome. The note with it: read-out: Stability. In a few lines: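 Prodrugs or parent incubated in pooled human or mouse liver microsomes for up to 60 min, with or without cofactor. Percent remaining and percent conversion to the parent were measured.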
Background: Liver microsomes are a subcellular fraction often used to study metabolism.

In series [3] the test system is Mus musculus. The experiment in a line: Prodrug activation in BALB/c mouse assessed as 3-(tert-butyl)-1-cyclohexyl-1-(6-((2R,3R,4R,5S)-3,4,5-trihydroxy-2-(hydroxymethyl)piperidin-1-yl)hexyl)urea Tmax at 25 mg/kg, po administered as single dose by LC-MS/MS analysis. The series is classed as organism-based. Conditions: in vivo. In a few lines:
as §1

In series [4] the test system is Mus musculus. The experiment in a line: Prodrug activation in po dosed BALB/c mouse assessed as 3-(tert-butyl)-1-cyclohexyl-1-(6-((2R,3R,4R,5S)-3,4,5-trihydroxy-2-(hydroxymethyl)piperidin-1-yl)hexyl)urea formation measured after 5 mins by LC-MS/MS analysis. Conditions: in vivo. Format: organism-based. In a few lines: as §1
Series [5] relates to Mus musculus. In words: Prodrug activation in BALB/c mouse assessed as 3-(tert-butyl)-1-cyclohexyl-1-(6-((2R,3R,4R,5S)-3,4,5-trihydroxy-2-(hydroxymethyl)piperidin-1-yl)hexyl)urea half life at 5 mg/kg, iv as bolus administration by LC-MS/MS analysis. The series is classed as organism-based. Conditions: in vivo. In a few lines: as §1
The subject of series [6] is Mus musculus. The experiment in a line: Prodrug activation in BALB/c mouse assessed as 3-(tert-butyl)-1-cyclohexyl-1-(6-((2R,3R,4R,5S)-3,4,5-trihydroxy-2-(hydroxymethyl)piperidin-1-yl)hexyl)urea Cmax at 5 mg/kg, iv as bolus administration by LC-MS/MS analysis. The series is classed as organism-based. More on the design: dose 5 mg/kg, route intravenous. The note with it: in vivo. In a few lines:
as §1

Series [7] is described as follows: Prodrug activation in simulated gastric fluid assessed as 3-(tert-butyl)-1-cyclohexyl-1-(6-((2R,3R,4R,5S)-3,4,5-trihydroxy-2-(hydroxymethyl)piperidin-1-yl)hexyl)urea formation at 5 uM measured after 4 hrs by LC-MS/MS analysis. In a few lines:
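Chemical stability assessed by incubation in simulated gastric fluid and simulated intestinal fluid; percent of compound remaining was measured.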

Series [8] relates to Mus musculus. The experiment in a line: Prodrug activation in BALB/c mouse assessed as 3-(tert-butyl)-1-cyclohexyl-1-(6-((2R,3R,4R,5S)-3,4,5-trihydroxy-2-(hydroxymethyl)piperidin-1-yl)hexyl)urea formation at 100 mg/kg, po administered as single dose measured after 3 hrs by LC-MS/MS analysis. The series is classed as organism-based. Conditions: in vivo. In a few lines:
as §1

For series [9], the system named is Mus musculus. In words: Prodrug activation in po dosed BALB/c mouse assessed as 3-(tert-butyl)-1-cyclohexyl-1-(6-((2R,3R,4R,5S)-3,4,5-trihydroxy-2-(hydroxymethyl)piperidin-1-yl)hexyl)urea formation measured up to 4 hrs by LC-MS/MS analysis. The series is classed as organism-based. The note with it: in vivo. In a few lines: as §1

Turning to `CCCC(=O)OC[C@@H]1[C@@H](OC(=O)CCC)[C@H](OC(=O)CCC)[C@@H](OC(=O)CCC)CN1CCCCCCN(C(=O)NC(C)(C)C)C1CCCCC1`, the highest concentration (Cmax) – broadly, the maximum level reached in the sampled fluid or tissue – in series [1] came out at 0.998 µg/mL; in [6], 15.733 µg/mL. Moreover, the remaining at 1 h, 200 µM in series [2] is 4%. Also, the Tmax – broadly, the time at which the peak concentration occurs – in [3] was 15 min. Further, the Drug metabolism entry in [4] was “Metabolite_Detected”; in series [7], 0%; in [8] it was above 1 µM. Further, the t1/2 in [5] is 50.4 min.
Turning to `CC(=O)OC[C@@H]1[C@@H](OC(C)=O)[C@H](OC(C)=O)[C@@H](OC(C)=O)CN1CCCCCCN(C(=O)NC(C)(C)C)C1CCCCC1`, the Cmax in [1] stood at 1.597 µg/mL; in [6] it was 0.463 µg/mL. For the same compound, in series [2], the remaining at 1 h, 200 µM was found to be 0%. Moreover, the time of peak concentration (Tmax) in series [3] stood at 15 min. Further, the Drug metabolism entry in [4] was “Metabolite_Detected”; in series [7], 0%. In [5], the t1/2 stood at 66.6 min.
Turning to `CC(C)C(=O)OC[C@@H]1[C@@H](OC(=O)C(C)C)[C@H](OC(=O)C(C)C)[C@@H](OC(=O)C(C)C)CN1CCCCCCN(C(=O)NC(C)(C)C)C1CCCCC1`, the results for the Cmax in series [1] and in [6] were 0.195 µg/mL and 1.213 µg/mL, respectively. In addition, in series [2], the remaining at 1 h, 200 µM is 2%. Besides, the Tmax in [3] turned out to be 30 min. The t1/2 in series [5] worked out at 75 min. Further, the Drug metabolism in series [7] was 0%; in series [9] it was “Metabolite_Notdetected”.
